High-throughput results (PubChem BioAssay)
SUMO HTRF inh – blocks human SUMOylation mediated by UBC9; P63279; HTRF SUMOylation assay, SAE1/SAE2 + UBC9, in vitro; inhibition, % at 35 µM; 290,000 compounds, 0.36% hits; in the data active means inhibition above about 50%, passing the limit was not always enough; inconclusive means no clear call, values can overlap the other calls
p47phox inh – p47phox (human) inhibition; AID 1274; p47phox/p22phox peptide binding, fluorescence polarization, 2 h; 220,000 compounds, 0.53% hits; inhibition, % at 24.7 µM;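 further: 0% = p47phox with labelled peptide and 100% = labelled peptide alone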
p97 inhibitor – blocks human p97 ATPase activity; P55072; recombinant p97 ATPase, Kinase-Glo ATP luminescence, 3 h; inhibition, % at 8 µM; 220,000 compounds, 0.42% hits; AID 1481; in the data active means inhibition above about 15%;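 further: 0% = DMSO vehicle and 100% = wells lacking enzyme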
eIF4E-4G inh – blocks eIF4E binding to eIF4G; AID 782; P63073+Q04637; inhibition, % at 21.7 µM; TR-FRET eIF4E-eIF4GI(517-606) binding, 2 h; 220,000 compounds, 0.37% hits;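 further: 0% = full FRET control wells and 100% = background wells lacking eIF4GI fragment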
14-3-3 Bad inh – disrupts binding of bovine 14-3-3 zeta to phospho-Bad peptide; P63103; TR-FRET 14-3-3zeta/Dy647-pBad peptide displacement, 1 h; inhibition, % at 21.7 µM; 220,000 compounds, 0.71% hits; AID 781;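 active means inhibition above about 70%, limit read from the data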;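 further: 0% = full 14-3-3 plus peptide FRET controls and 100% = background without 14-3-3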
TbMetRS inhib – Trypanosoma brucei MetRS inhibition; purified T. brucei MetRS, ATP depletion, Kinase-Glo luminescence; inhibition, % at 11.9 µM; 360,000 compounds, 0.4% hits; AID 624268;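 active means inhibition above a per-plate cutoff of the control wells' mean inhibition plus 3 SD, cut at about 5.5% in these data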;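 further: 0% = DMSO wells median and 100% = median of wells with control inhibitor compound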
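Material: parasite MetRS enzyme / Replication: singlicate, one well per compound / Signal: luminescence of leftover ATP / Schedule: 2 h aminoacylation at 25 °C after 15 min preincubation / Medium: HEPES-MgCl2-KCl buffer plus DTT, spermine, BSA, pyrophosphatase / Doses: 11.9 µM single point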
An asterisk follows results filed as active; [ ] = dose if it differs, or a comment. Rows were chosen to be rich in hits. Some 1.6% of all compounds tested hit in one or more screens of this group.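 How the source made its calls, unless noted: active means inhibition above about 30% (limit read from the data); inactive means the rest.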

CC1Oc2cc3c(-c4c(O)cc(O)c5c(O)c6c(cc45)OC(C)C(C)C6=O)c(O)cc(O)c3c(O)c2C(=O)C1C (stereo not drawn) was read as SUMO HTRF inh inconclusive, p47phox inh -12, p97 inhibitor 8, eIF4E-4G inh 56*, 14-3-3 Bad inh 25 and TbMetRS inhib 3.
For C=C1C(=O)OC2CC(C)C3C=CC(=O)C3(C)C(O)C12 (stereo not drawn) the results were TbMetRS inhib 0.
`O=C1NC(=S)N(c2ccc(F)cc2)C(=O)/C1=C/c1ccco1` gave SUMO HTRF inh 66*.
`CCC(C)N1C(=O)/C(=C\c2cc3c4c(c2)CCCN4CCC3)C(=O)NC1=S` (stereo not drawn) gave SUMO HTRF inh 19, p47phox inh 63*, p97 inhibitor 2, eIF4E-4G inh 0, 14-3-3 Bad inh -6 and TbMetRS inhib 0.
`CC(=O)c1c(C)n(Cc2ccccc2Cl)c2ccc(O)cc12` gave SUMO HTRF inh 23, p47phox inh 115*, p97 inhibitor 0, eIF4E-4G inh 1, 14-3-3 Bad inh -3 and TbMetRS inhib 0.
`COc1ccc(OC)c(N2C(=O)/C(=C/c3ccco3)C(=O)NC2=S)c1` gave SUMO HTRF inh 94*.
For COc1ccc(CN2CC=C(c3ccc(F)cc3)CC2)cc1Br the results were SUMO HTRF inh -16 and TbMetRS inhib 1.
Screening Nc1ccc(S(=O)(=O)N2CCCCC2c2cccnc2)cc1 (stereo not drawn) returned SUMO HTRF inh 25, p47phox inh -13, p97 inhibitor -3, eIF4E-4G inh 1, 14-3-3 Bad inh -7 and TbMetRS inhib 0.
Screening O=C(Cn1ccc2ccccc2c1=O)NCC(=O)N1CCC2(CC1)OCCO2 returned SUMO HTRF inh 2, p47phox inh 6, p97 inhibitor 3, eIF4E-4G inh 6, 14-3-3 Bad inh 0 and TbMetRS inhib 0.
For O=C(Nc1cc(Cl)cc(Cl)c1)N1Cc2ccccc2-n2nncc2C1 the results were TbMetRS inhib 0.
CC(C)(C)n1nnnc1C(c1ccccc1)N1CCC2(CC1)C(=O)NCN2c1ccccc1 (stereo not drawn) was read as TbMetRS inhib 0.
Screening NC(Cc1ccc(F)cc1)c1csc(Nc2ncccn2)n1 (stereo not drawn) returned TbMetRS inhib 0.
`O=c1c2ccccc2[se]n1-c1ccccc1` gave SUMO HTRF inh -14, p47phox inh 85*, p97 inhibitor 1, eIF4E-4G inh 77*, 14-3-3 Bad inh 28 and TbMetRS inhib -1.
Screening O=C(Cc1ccccc1)N1CCN(CC2CC3C=CC2C3)CC1 (stereo not drawn) returned SUMO HTRF inh 6, p47phox inh 4, p97 inhibitor -5, eIF4E-4G inh 5, 14-3-3 Bad inh 60 and TbMetRS inhib 0.
`CN1CCN(c2ccc([N+](=O)[O-])c3no[n+]([O-])c23)CC1` gave SUMO HTRF inh 55*, p47phox inh -92, p97 inhibitor 3, eIF4E-4G inh -2, 14-3-3 Bad inh 1 and TbMetRS inhib 0.
`O=c1c2ccccc2nc(-c2ccccc2)n1-c1ccccc1` gave SUMO HTRF inh -6, p47phox inh -4, p97 inhibitor -3, eIF4E-4G inh -4, 14-3-3 Bad inh 2 and TbMetRS inhib 0.
CCC(C)N1C(=O)/C(=C\c2ccc(N3CCCCCC3)cc2)C(=O)NC1=S (stereo not drawn) was read as SUMO HTRF inh 21, p47phox inh 56*, p97 inhibitor -5, eIF4E-4G inh 5, 14-3-3 Bad inh -18 and TbMetRS inhib -1.
For O=S(=O)(c1ccccc1)N1CCCCC1c1cccnc1 (stereo not drawn) the results were SUMO HTRF inh 0, p47phox inh 43*, p97 inhibitor -2, eIF4E-4G inh -7, 14-3-3 Bad inh 9 and TbMetRS inhib -1.
For COc1ccc(C(c2nnnn2-c2ccc3c(c2)OCCO3)N2CCC3(CC2)C(=O)NCN3c2ccccc2)cc1 (stereo not drawn) the results were TbMetRS inhib 0.
COc1ccc(CC2C(=O)N(c3ccccc3)C(=O)N(c3ccccc3)C2=O)c(OC)c1 was read as SUMO HTRF inh 1, p47phox inh -10, p97 inhibitor 1, eIF4E-4G inh 1, 14-3-3 Bad inh 35 and TbMetRS inhib -1.
Screening CCOC(=O)c1cnc(SCc2ccc(Cl)c(Cl)c2)nc1N1CC1 returned TbMetRS inhib 0.
`CSCCC(c1nnnn1Cc1ccccc1)N1CCC2(CC1)C(=O)NCN2c1ccccc1` (stereo not drawn) gave TbMetRS inhib 0.
For CCN(CC)c1ccc(CN2CC=C(c3ccc(F)cc3)CC2)cc1 the results were SUMO HTRF inh 0, p47phox inh -11, p97 inhibitor -3, eIF4E-4G inh 3, 14-3-3 Bad inh 77* and TbMetRS inhib -1.
For Cc1ccc(/C=C2\C(=O)NC(=S)N(c3cccc(F)c3)C2=O)o1 the results were SUMO HTRF inh -6 and TbMetRS inhib 0.
`C=C1C(=O)O[C@@H]2C[C@@H](C)[C@@H]3C=CC(=O)[C@@]3(C)[C@@H](OC(=O)CC(=O)O[C@H]3[C@@H]4C(=C)C(=O)O[C@@H]4C[C@@H](C)[C@@H]4C=CC(=O)[C@]43C)[C@H]12` gave SUMO HTRF inh 54*, p47phox inh 1, eIF4E-4G inh -4, 14-3-3 Bad inh -6 and TbMetRS inhib 0.
CCC(C)N1C(=O)/C(=C\c2cnc(N(C)C)nc2)C(=O)NC1=S (stereo not drawn) was read as SUMO HTRF inh 13, p47phox inh -6, p97 inhibitor -1, eIF4E-4G inh -1, 14-3-3 Bad inh 3 and TbMetRS inhib -1.
`O=C1NC(=S)N(c2ccc(F)cc2)C(=O)/C1=C\c1ccoc1` gave SUMO HTRF inh 29, p47phox inh -169, p97 inhibitor 9, eIF4E-4G inh 34*, 14-3-3 Bad inh 76* and TbMetRS inhib 1.
Screening CN1C2CCC1C(COC(=O)c1ccccc1)C(O)C2 (stereo not drawn) returned SUMO HTRF inh -6, p47phox inh -6, p97 inhibitor -1, eIF4E-4G inh -2, 14-3-3 Bad inh 91* and TbMetRS inhib -1.
